Source: PubChem BioAssay
The list is not random: actives were taken first. Their share in the collection is about 2.4%.
zVAD death inh = inhibitors of zVAD-triggered necroptosis, primary screen, L929 cells; L929 zVAD necroptosis rescue, ATP luminescence, 24 h; with zVAD 60 µM; viability rescue, % at 10 µM; hit rate 0.38% among 220,000; AID 1377, 2008;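 active = activation, scaled between plate controls, above about 75%, limit read from the data; inactive = activation under that limit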;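 also: 0% = zVAD with DMSO and 100% = DMSO alone without zVAD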
MDM2 E3 inh = MDM2-luciferase reporter signal enhancers, primary screen, MDM2 E3 ligase inhibitor project, cell-based, luminescence, 1536-well. E3 ubiquitin-protein ligase Mdm2 (Homo sapiens), Q00987. cell-based MDM2 ubiquitination luciferase reporter, 2 h; 0 = plate control, 100 = twice control, blank-subtracted. signal enhancement, % at 5 µM. hit rate 0.11% among 210,000. AID 1230, 2008;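 active = signal enhancement of 30% or more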;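 also: luminescence tracks abundance of the self-degrading MDM2-luciferase fusion protein; higher signal means inhibition of MDM2 E3 ligase activity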
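Buffer or medium: Cells held in DMEM | Assay system: Stable mammalian line carrying autodegrading MDM2–luciferase fusion reporter | Quantity: 2000 cells/well | Times: 4 h settle plus 2 h compound, 37 °C | Doses: One concentration, 5 µM, with 0.2% DMSO | Technique: Luminescence with SteadyLite reagent, 15 min at room temperature | Benchmarks: Plate controls and plate blanks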
Autophagy HCS = autophagy modulators in MEF cells, primary screen, imaging, high-content, MEF GFP-LC3; calls only at 10 µM (by protocol); hit rate 0.98% among 190,000; MEF GFP-LC3 puncta imaging; test concentration mostly 10 µM;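 active = percentage of spot-positive cells more than 3 SD above its plate mean, without a fluorescence outlier flag or 80% toxicity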;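 also: spot-positive cell cutoff set from DMSO-treated cells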
TNF death inh = inhibitors of TNF-alpha triggered necroptosis, primary screen, cell-based, Jurkat FADD-/-, single concentration; Jurkat FADD-/- TNF necroptosis rescue, ATP luminescence, 24 h; 0 = TNF only, 100 = no-TNF cells; activation (protection from cell death), % at 10 µM; hit rate 0.068% among 220,000;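 active = activation, meaning protection from cell death, of at least 50% relative to plate controls; inactive = activation below 50%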;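 also: necroptosis triggered by 40 ng/mL TNF-alpha added together with compound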
Hck-Nef inh = inhibitors of Nef-activated human Hck kinase, primary screen, biochemical, Z-Lyte FRET, 384-well, Hck-YEEI; inhibition, % at 20 µM; Tyrosine-protein kinase HCK (Homo sapiens), P08631; hit rate 0.68% among 220,000; Recombinant Hck-YEEI plus Nef, Z-Lyte FRET kinase assay;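 active = Hck-Nef kinase inhibition above about 50%, limit read from the data; inactive = inhibition below that limit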;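 also: 0% = DMSO with Hck plus Nef and 100% = Hck alone without Nef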
Target sequence (P08631 whole entry, looked up): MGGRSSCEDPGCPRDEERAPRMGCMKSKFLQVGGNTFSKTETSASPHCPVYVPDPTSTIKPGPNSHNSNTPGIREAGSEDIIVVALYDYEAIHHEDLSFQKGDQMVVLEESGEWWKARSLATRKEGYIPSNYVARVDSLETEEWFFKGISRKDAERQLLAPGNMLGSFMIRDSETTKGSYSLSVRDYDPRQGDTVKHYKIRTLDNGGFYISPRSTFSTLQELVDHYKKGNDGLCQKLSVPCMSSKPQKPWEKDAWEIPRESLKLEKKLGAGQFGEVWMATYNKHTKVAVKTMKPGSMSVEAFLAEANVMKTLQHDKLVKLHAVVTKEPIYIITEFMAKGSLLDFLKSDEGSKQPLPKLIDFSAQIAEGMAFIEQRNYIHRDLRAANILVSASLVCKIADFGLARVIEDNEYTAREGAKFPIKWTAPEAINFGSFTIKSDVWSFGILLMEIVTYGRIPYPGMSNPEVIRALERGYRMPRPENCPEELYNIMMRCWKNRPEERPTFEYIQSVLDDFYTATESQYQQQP
Dynein cargo inh = inhibitors of GR-EGFP nuclear translocation, primary screen, dynein cargo transport inhibitor project, imaging, high-content, 3617.4 mouse cells | test concentration mostly 20 µM; stimulated with dexamethasone, 1 µM; active compounds read low | hit rate 0.47% among 220,000 | z-score, hits read low;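 active = plate z-score of nuclear minus cytoplasmic receptor signal below a set negative limit, without overly bright fluorescence or cell loss, cut at about -3.5 in these data, passing the limit was not always enough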;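 also: z-score of nuclear minus cytoplasmic ring GR-EGFP intensity difference per well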
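Medium: Induction medium lacking tetracycline, stripped serum | Probe or stimulus: 1.0 µM final dexamethasone stimulus | Schedule: 48 h induction, then 1 h compound, then 30 min agonist, 37 °C | Signal: Automated 10x imaging of fixed Hoechst-stained cells | Evaluation: Per-cell GR-EGFP intensity, nucleus versus surrounding cytoplasmic ring, well-averaged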
Hck Nef conf = retest of Hck:Nef kinase inhibitor hits, confirmation, biochemical, Z-Lyte FRET, 384-well, p-Tyr peptide counterscreen; shares compounds with Hck-Nef inh; calls only at 10 µM; hit rate 28% among 1,300; Recombinant Hck-YEEI:Nef, Z-Lyte FRET kinase assay;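 active = average inhibition of at least 50%, with Z-scores no higher than 3 in both the phospho-tyrosine peptide and fluorescence counterscreens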
Active calls of the source: *; i = inactive; ? = inconclusive; nt = no result given; + = active, no number.

SMILES	zVAD death inh	MDM2 E3 inh	Autophagy HCS	TNF death inh	Hck-Nef inh	Dynein cargo inh	Hck Nef conf
CCC(=O)Nc1sc2c(c1C#N)CCC2	5	-19	i	0	17	-0.36	nt
CCOc1ccc(/C=C2/SC(=S)N(C(C(=O)O)c3ccccc3)C2=O)cc1OCC (configuration not stated)	2	-6	i	0	62*	0.17	nt
CCNC(=O)c1c(NC(=O)c2cc(-c3cc(C)ccc3O)n[nH]2)sc2c1CCCC2	6	3	i	2	100*	0.87	i
Nc1c(C(=O)NCCN2CCOCC2)c2nc3ccccc3nc2n1CCc1ccccc1F	0	-23	+	-7	51*	2.1	i
CC(=O)NS(=O)(=O)c1ccc(NC(=O)c2cc(-c3ccc(C)c(C)c3)nc3ccccc23)cc1	1	-12	i	-1	52*	-0.63	+
Cc1ccc(CN2C(=O)N/C(=C\c3ccc(-c4ccc(C(=O)O)cc4C)o3)C2=O)cc1	0	-7	nt	1	60*	-1.1	i
CC(C)Cc1cc(CN2CCC(CO)(Cc3ccccc3)CC2)[nH]n1	0	-11	nt	3	1	0.73	nt
O=C(Nc1ccc2nc(-c3ccco3)c(-c3ccco3)nc2c1)N1CCN(c2ccccn2)CC1	2	-9	i	-12	57*	-0.27	i
Cc1ccc2c(c1)C(=O)C(=O)N2CCOc1ccccc1	-3	-10	i	-9	27	1.4	nt
Cc1cc2nc(-c3ccc(SCC(=O)Nc4ccc(S(=O)(=O)NC5CC5)cc4)nc3)[nH]c2cc1C	3	-10	i	6	87*	0.059	+
Cn1c(OCc2cccnc2)nc2c1c(=O)n(Cc1ccc(F)cc1)c(=O)n2C	0	0	nt	-3	13	-1.1	nt
CCOC(=O)N1CCN(CCC(=O)c2ccc(Cl)cc2)CC1	nt	-21	i	1	-16	-5.4*	nt
Cc1cc(NC(=O)CSc2nc3c(sc4ccccc43)c(=O)n2CCCN2CCOCC2)n[nH]1	8	-24	+	34	-1	3.1	nt
Cc1cc(C(=O)NCC(=O)OCC(=O)N(C(C)C)C(C)C)ccc1[N+](=O)[O-]	-1	-14	i	1	0	3.5	nt
CN(C)CCCNS(=O)(=O)c1ccc(N2CCC(c3ccc(Cl)cc3)=N2)cc1	-4	-14	?	-15	+	1.8	nt
COc1ccc([N+](=O)[O-])cc1NC(=O)COC(=O)c1ccccc1O	1	-8	nt	1	5	-0.61	nt
C/C=C\C=C\C(=O)N1CC2(CC(c3cccc(NC(=O)CC(c4ccccc4)c4ccccc4)c3)=NO2)C[C@H]1C(N)=O (some centres not stated)	0	0	nt	-3	78*	-0.085	i
CN1CCCN(C(=O)CC(c2ccccc2)c2ccccc2)CC1	0	-7	i	2	-11	-0.37	nt
C/C(=N\S(=O)(=O)c1ccc(C)cc1)N1CCN(S(=O)(=O)c2ccccc2)C1C(C)C (configuration not stated)	1	-7	i	-2	0	-2.4	nt
Cc1cccc(/N=C/c2sc3ccccc3c2O)n1	1	-43	nt	-14	5	-0.53	nt
Cc1nc2ccc3nc(NC(=O)c4ccc5c(c4)OCCO5)sc3c2s1	0	-8	i	0	87*	1.6	+
O=C(Nc1cccc(S(=O)(=O)NC2=NCCC2)c1)c1cc(-c2ccco2)nc2ccccc12	-1	1	nt	-2	87*	-2.5	+
Cc1cccc(-n2nc(C(=O)c3ccco3)cc(-c3nc4ccccc4[nH]3)c2=N)c1	0	9	i	1	3	0.075	nt
